These results are taken from ChEMBL document CHEMBL4811287, “Discovery of dronedarone and its analogues as NLRP3 inflammasome inhibitors with potent anti-inflammation activity” (Bioorg Med Chem Lett, 2021).

Molecules are shown by their SMILES. The source made the active and inactive calls. The calls are words filed in the database; no cut-off is given here. A value given as a limit tells only on which side of the number the result lay.

Assay [1] deals with NACHT, LRR and PYD domains-containing protein 3 (Mus musculus, UniProt Q8R4B8). The experiment in a line: (§1) Inhibition of NLRP3 inflammasome in LPS-primed mouse J774.A1 cells assessed as reduction in IL-1beta secretion preincubated with compound for 1 hr followed by nigericin stimulation for 1 hr by ELISA. In kind it is cell-based. The procedure, abridged:
(§2)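 J774A.1 murine macrophages primed with LPS, exposed to compound at indicated doses for 1 h, then stimulated with nigericin for another 1 h; IL-1β released into supernatant measured by ELISA.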
In general terms: In an ELISA, binding on a coated surface is turned into a signal by an enzyme label.

A short description of assay [2]: Inhibition of K+ channel in LPS-primed mouse bone marrow derived macrophages assessed as inhibition of NLRP3 inflammasome activation-mediated IL-1beta release. The class given is tissue-based. The conditions noted are these: BMDM.
Another assay concerns Microglia. As to the kind of experiment: Inhibition of Ca2+ channel in mouse microglial cells assessed as inhibition of Abeta-stimulated NLRP3 inflammasome activation-mediated IL-1beta release at 36 nM by ELISA. In kind it is cell-based.
The nature of assay [3]: Inhibition of Cl- channel in human monocytes assessed as inhibition of ATP-induced NLRP3 inflammasome-activation mediated IL-1beta release. The class given is cell-based. The note with it: Monocyte.
A short description of assay [4]: Inhibition of ATP-sensitive K+ channel in LPS-activated human monocytes assessed as inhibition of NLRP3 inflammasome activation-mediated IL-1beta release. The class given is cell-based. The note with it: Monocyte.
The target of assay [5] is NACHT, LRR and PYD domains-containing protein 3 (Mus musculus) (UniProt Q8R4B8). As to the kind of experiment: Inhibition of NLRP3 inflammasome in LPS/nigericin-stimulated mouse J774.A1 cells assessed as reduction in IL-1beta level in cell supernatant by Western blot analysis. The conditions noted are these: dose 1-20 µM. The procedure, abridged:
(§3)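 LPS-primed J774A.1 cells treated with compound, then nigericin-activated; NLRP3-related proteins analysed by Western blot in cell supernatant (caspase-1 p20, IL-1β) and cell lysate.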

The test system of assay [6] is Mus musculus. As to the kind of experiment: Antiinflammatory activity against LPS-induced sepsis C57BL/6 mouse model assessed as decrease in peritoneal fluid IL-1beta level at 100 mg/kg, ip administered as single dose prior to LPS challenge by ELISA. The conditions noted are these: C57BL/6, ip. The class given is functional. Summed up: (§4)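 C57BL/6 mice given 100 mg/kg ahead of intraperitoneal LPS injection. Serum and peritoneal lavage fluid collected and cytokines (IL-1β, IL-6, TNF-α) quantified by ELISA. n = 5 per group, means ± SEM, compared against LPS-only group.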

In assay [7] the target is NACHT, LRR and PYD domains-containing protein 3 (Mus musculus) (UniProt Q8R4B8). The assay is described as §1. In kind it is cell-based. The note with it: time 2.0 hrs. The procedure, abridged: as §2
Sequence of NACHT, LRR and PYD domains-containing protein 3 (Mus musculus) (Q8R4B8 whole entry, the tested form may be a part): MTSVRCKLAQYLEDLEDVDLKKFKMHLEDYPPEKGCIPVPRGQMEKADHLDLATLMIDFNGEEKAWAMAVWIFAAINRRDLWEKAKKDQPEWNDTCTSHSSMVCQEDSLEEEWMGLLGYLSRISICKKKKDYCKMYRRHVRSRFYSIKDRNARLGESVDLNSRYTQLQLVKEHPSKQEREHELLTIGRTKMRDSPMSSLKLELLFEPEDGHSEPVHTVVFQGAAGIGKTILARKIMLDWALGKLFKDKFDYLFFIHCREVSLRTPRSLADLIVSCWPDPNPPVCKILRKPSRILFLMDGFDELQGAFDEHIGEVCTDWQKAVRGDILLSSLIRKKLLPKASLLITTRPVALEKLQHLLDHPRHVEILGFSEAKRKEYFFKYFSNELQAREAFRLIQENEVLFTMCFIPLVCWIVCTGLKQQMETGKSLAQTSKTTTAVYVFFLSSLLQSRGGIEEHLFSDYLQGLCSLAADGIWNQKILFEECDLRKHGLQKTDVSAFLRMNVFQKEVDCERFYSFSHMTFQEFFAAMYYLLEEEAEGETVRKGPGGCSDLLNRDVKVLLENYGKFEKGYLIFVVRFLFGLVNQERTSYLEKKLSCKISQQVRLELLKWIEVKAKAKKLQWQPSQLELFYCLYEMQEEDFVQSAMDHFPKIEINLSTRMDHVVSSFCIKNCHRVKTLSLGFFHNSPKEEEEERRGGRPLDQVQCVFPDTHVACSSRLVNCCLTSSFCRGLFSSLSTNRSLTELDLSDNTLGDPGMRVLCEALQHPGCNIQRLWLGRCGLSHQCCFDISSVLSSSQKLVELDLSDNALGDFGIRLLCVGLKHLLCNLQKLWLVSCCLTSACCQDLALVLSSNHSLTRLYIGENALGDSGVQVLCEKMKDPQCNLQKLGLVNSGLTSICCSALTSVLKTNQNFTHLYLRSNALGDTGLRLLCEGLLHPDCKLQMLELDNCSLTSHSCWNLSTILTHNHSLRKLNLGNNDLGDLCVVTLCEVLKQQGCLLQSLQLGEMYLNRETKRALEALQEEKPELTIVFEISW
Assay [8] shares this target. As to the kind of experiment: Inhibition of NLRP3 inflammasome in LPS/nigericin-stimulated mouse J774.A1 cells assessed as effect on pro-IL-1beta expression level in cell lysates by Western blot analysis. The class given is subcellular. The procedure, abridged:
as §3

The test system of another assay is J774.A1. The experiment in a line: Effect on NLRP3 expression in LPS/nigericin-stimulated mouse J774.A1 cell lysates by western blot analysis. In kind it is functional, subcellular. Summed up: as §3
Assay [9] concerns Mus musculus. The experiment in a line: Antiinflammatory activity against LPS-induced sepsis C57BL/6 mouse model assessed as decrease in serum IL-1beta level at 100 mg/kg, ip administered as single dose prior to LPS challenge by ELISA. The conditions noted are these: C57BL/6, ip. In kind it is functional. Summed up:
as §4

Assay [10] concerns Mus musculus. The experiment in a line: Antiinflammatory activity against LPS-induced sepsis C57BL/6 mouse model assessed as decrease in serum IL-6 level at 100 mg/kg, ip administered as single dose prior to LPS challenge by ELISA. The class given is functional. The conditions noted are these: C57BL/6, ip. Summed up: as §4
For assay [11], the target named is NACHT, LRR and PYD domains-containing protein 3 (Mus musculus) (UniProt Q8R4B8). The experiment in a line: Inhibition of NLRP3 inflammasome in LPS/nigericin-stimulated mouse J774.A1 cells assessed as effect on ASC expression level in cell lysates by Western blot analysis. The class given is subcellular. The procedure, abridged: as §3
Assay [12] has as its system Mus musculus. As to the kind of experiment: Antiinflammatory activity against LPS-induced sepsis C57BL/6 mouse model assessed as decrease in peritoneal fluid IL-6 level at 100 mg/kg, ip administered as single dose prior to LPS challenge by ELISA. The class given is functional. The conditions noted are these: C57BL/6, ip. The procedure, abridged:
as §4

Assay [13] addresses NACHT, LRR and PYD domains-containing protein 3 (Mus musculus) (UniProt Q8R4B8). As to the kind of experiment: Inhibition of NLRP3 inflammasome in LPS/nigericin-stimulated mouse J774.A1 cells assessed as reduction in caspase 1 p20 level in cell supernatants by Western blot analysis. The conditions noted are these: dose 1-20 µM. The procedure, abridged: as §3
The target is the same in assay [14]. The experiment in a line: Inhibition of NLRP3 inflammasome in LPS/nigericin-stimulated mouse J774.A1 cells assessed as effect on pro-caspase-1 expression level in cell lysates by Western blot analysis. In kind it is subcellular. Summed up: as §3
For assay [15], the system named is Mus musculus. As to the kind of experiment: Antiinflammatory activity against LPS-induced sepsis C57BL/6 mouse model assessed as decrease in peritoneal fluid TNF-alpha level at 100 mg/kg, ip administered as single dose prior to LPS challenge by ELISA. In kind it is functional, organism-based. Summed up:
as §4

Assay [16] deals with Mus musculus. The experiment in a line: Antiinflammatory activity against LPS-induced sepsis C57BL/6 mouse model assessed as decrease in serum TNF-alpha level at 100 mg/kg, ip administered as single dose prior to LPS challenge by ELISA. In kind it is functional. The conditions noted are these: C57BL/6, ip. Summed up:
as §4

Sequence of NACHT, LRR and PYD domains-containing protein 3 (Q8R4B8 whole entry, the tested form may be a part): as above

With `CCCCc1oc2ccc(NC(=O)Nc3ccc(OC)cc3)cc2c1C(=O)c1ccc(OCCCN(CCCC)CCCC)cc1`, the IC50 – broadly, the point on the concentration scale where inhibition reaches its midpoint – in assay [1] amounted to 24.5 µM.
The same measure, in the same setting: the same measure for `CCCCc1oc2ccc(S(N)(=O)=O)cc2c1C(=O)c1ccc(OCCCN(CCCC)CCCC)cc1`: 26.7 µM; for `C=CS(=O)(=O)Nc1ccc2oc(CCCC)c(C(=O)c3ccc(OCCCN(CCCC)CCCC)cc3)c2c1`: 25.3 µM; for `CCCCc1oc2ccc(S(=O)(=O)N(CCC)CCC)cc2c1C(=O)c1ccc(OCCCN(CCCC)CCCC)cc1`: greater than 100 µM.
Same read-out and setting: the same measure for `CCCCc1oc2ccc(NC(C)=O)cc2c1C(=O)c1ccc(OCCCN(CCCC)CCCC)cc1`: 6.77 µM; for `CCCCc1oc2ccc(NS(=O)(=O)C3CC3)cc2c1C(=O)c1ccc(OCCCN(CCCC)CCCC)cc1`: 45.5 µM.
Consider `CCCCc1oc2ccc(NS(=O)(=O)c3ccc(F)cc3)cc2c1C(=O)c1ccc(OCCCN(CCCC)CCCC)cc1`, for which the concentration for half-maximal inhibition (IC50) in assay [1] came to 12.7 µM.
Still for that read-out and setting: the same measure for `CCCCc1oc2ccc(NS(=O)(=O)c3ccc(OC)cc3)cc2c1C(=O)c1ccc(OCCCN(CCCC)CCCC)cc1`: 27.9 µM; for `CCCCc1oc2ccc(S(=O)(=O)N(C)C)cc2c1C(=O)c1ccc(OCCCN(CCCC)CCCC)cc1`: 61.1 µM.
Same read-out and setting: the same measure for `CCCCc1oc2ccc(NS(C)(=O)=O)cc2c1C(=O)c1ccc(OCCCN(CCCC)CCCC)cc1` [DRONEDARONE]: 6.84 µM; for `CCCCc1oc2ccc(NS(=O)(=O)N(C)C)cc2c1C(=O)c1ccc(OCCCN(CCCC)CCCC)cc1`: 13.4 µM; for `CCCCc1oc2ccc(NS(=O)(=O)c3ccc(C(F)(F)F)cc3)cc2c1C(=O)c1ccc(OCCCN(CCCC)CCCC)cc1`: 81.6 µM.
Regarding `CCCCc1oc2ccc(NC(=O)c3ccc(OC)cc3)cc2c1C(=O)c1ccc(OCCCN(CCCC)CCCC)cc1`, the IC50 in assay [1] was greater than 100 µM.
Same read-out and setting: the same measure for `CCCCc1oc2ccc(NS(=O)(=O)NC)cc2c1C(=O)c1ccc(OCCCN(CCCC)CCCC)cc1`: 11.4 µM; for `CCCCc1oc2ccc(S(=O)(=O)NOC)cc2c1C(=O)c1ccc(OCCCN(CCCC)CCCC)cc1`: 83.8 µM.
As to `CCCCc1oc2ccc(NS(=O)(=O)c3ccc(C)cc3)cc2c1C(=O)c1ccc(OCCCN(CCCC)CCCC)cc1`, the IC50 in assay [1] came out at 25 µM.
Consider `C=CC(=O)Nc1ccc2oc(CCCC)c(C(=O)c3ccc(OCCCN(CCCC)CCCC)cc3)c2c1`, for which, in assay [1], the IC50 is 26.7 µM.
Consider `CCCCc1oc2ccc(NC(=O)Nc3ccc(C#N)cc3)cc2c1C(=O)c1ccc(OCCCN(CCCC)CCCC)cc1`, for which, in assay [1], the IC50 worked out at 18.5 µM.
Same read-out and setting: the same measure for `CCCCc1oc2ccc(N)cc2c1C(=O)c1ccc(OCCCN(CCCC)CCCC)cc1`: greater than 100 µM; for `CCCCc1oc2ccc(S(=O)(=O)NCCN(C)C)cc2c1C(=O)c1ccc(OCCCN(CCCC)CCCC)cc1`: greater than 100 µM.
On the same count and under the same terms, the same measure for `CCCCC(=O)Nc1ccc2oc(CCCC)c(C(=O)c3ccc(OCCCN(CCCC)CCCC)cc3)c2c1`: 5.82 µM; for `CCCCc1oc2ccc(NC(=O)Nc3ccc(C)cc3)cc2c1C(=O)c1ccc(OCCCN(CCCC)CCCC)cc1`: 71.2 µM; for `CCCCc1oc2ccc(NS(=O)(=O)NC(C)C)cc2c1C(=O)c1ccc(OCCCN(CCCC)CCCC)cc1`: 7.65 µM.
Consider `CCCCc1oc2ccc(NC(=O)NC3CCCC3)cc2c1C(=O)c1ccc(OCCCN(CCCC)CCCC)cc1`, for which the concentration for half-maximal inhibition (IC50) in assay [1] was determined as 25 µM.
Still for that read-out and setting: the same measure for `CCCCc1oc2ccccc2c1C(=O)c1ccc(OCCCN(CCCC)CCCC)cc1`: greater than 100 µM; for `CCCCc1oc2ccc(NC(=O)NC3CCCCC3)cc2c1C(=O)c1ccc(OCCCN(CCCC)CCCC)cc1`: 74.8 µM; for `CCCCc1oc2ccc(NC(=O)c3ccccc3)cc2c1C(=O)c1ccc(OCCCN(CCCC)CCCC)cc1`: 13.3 µM.
On to `CC(O)CC(=O)O` (stereo not drawn) [3-HYDROXYBUTYRIC ACID, (+/-)-], for which the concentration for half-maximal inhibition (IC50) in assay [2] is 2000 µM.
`CCCCc1oc2ccc(NC(=O)C(C)(C)C)cc2c1C(=O)c1ccc(OCCCN(CCCC)CCCC)cc1`: the IC50 in assay [1] came out at 9.03 µM.
As to `CCCCc1oc2ccc(NS(=O)(=O)CC)cc2c1C(=O)c1ccc(OCCCN(CCCC)CCCC)cc1`, in [1], the IC50 amounted to 19 µM.
`COCCOC(=O)C1=C(C)NC(C)=C(C(=O)OC(C)C)C1c1cccc([N+](=O)[O-])c1` (stereo not given): the inhibition – broadly, the percentage by which the read-out fell short of the control – in the assay with Microglia was 48%.
Regarding `CCCCc1oc2ccc(NC(=O)NC(C)C)cc2c1C(=O)c1ccc(OCCCN(CCCC)CCCC)cc1`, the IC50 in [1] worked out at 13.3 µM.
With `CCCCc1oc2ccc(NC(=O)Nc3ccc(Cl)cc3)cc2c1C(=O)c1ccc(OCCCN(CCCC)CCCC)cc1`, the IC50 in assay [1] came out at 16.1 µM.
Still for that read-out and setting: the same measure for `CCCCc1oc2ccc(S(=O)(=O)NC(C)C)cc2c1C(=O)c1ccc(OCCCN(CCCC)CCCC)cc1`: 42.5 µM.
As for `C=C(CC)C(=O)c1ccc(OCC(=O)O)c(Cl)c1Cl` [ETHACRYNIC ACID], in assay [3], the IC50 came to 3 µM.
`CCCCc1oc2ccc(S(=O)(=O)NC)cc2c1C(=O)c1ccc(OCCCN(CCCC)CCCC)cc1`: the IC50 in assay [1] amounted to 22.2 µM.
On to `CCCCc1oc2ccc(NS(=O)(=O)c3cccnc3)cc2c1C(=O)c1ccc(OCCCN(CCCC)CCCC)cc1`, for which, in [1], the IC50 is 33.4 µM.
On to `CCCCc1oc2ccc(NS(=O)(=O)c3ccccc3)cc2c1C(=O)c1ccc(OCCCN(CCCC)CCCC)cc1`, for which, in [1], the IC50 came out at 10.7 µM.
Turning to `COc1ccc(Cl)cc1C(=O)NCCc1ccc(S(=O)(=O)NC(=O)NC2CCCCC2)cc1` [GLYBURIDE], the IC50 in assay [4] came out at 12 µM.
For `CCCCc1oc2ccc(NC(=O)NCCC)cc2c1C(=O)c1ccc(OCCCN(CCCC)CCCC)cc1`, the IC50 in assay [1] is 19.2 µM.
As to `CCCCc1oc2ccc(NC(=O)C(C)C)cc2c1C(=O)c1ccc(OCCCN(CCCC)CCCC)cc1`, the inhibition entry in [5], in assay [7] and in [13] was “Dose-Dependent Effect” in each case. Besides, the inhibition in vivo (as a rule, the percentage by which the read-out fell short of the control) at 100 mg/kg in the assay on Mus musculus [6] came out at 22%; in the assay with Mus musculus [9], 42%; with Mus musculus [10] it was 0%; in the assay with Mus musculus [12], 2%; in the assay on Mus musculus [16], 18%. Besides, the IC50 in [1] came out at 3.85 µM. For the same molecule, the inhibition result in assay [8], in [11] and in assay [14] was “inactive” each time. Moreover, the result in the assay with J774.A1 and with Mus musculus [15] was inactive.
Regarding `CCCCc1oc2ccc(NS(=O)(=O)C3CCCCC3)cc2c1C(=O)c1ccc(OCCCN(CCCC)CCCC)cc1`, the IC50 in assay [1] was determined as 25 µM.
